Reference: ChEMBL document CHEMBL1153959, “QSAR analysis of pyrazolidine-3,5-diones derivatives as Dyrk1A inhibitors” (Bioorg Med Chem Lett, 2009)

Key:
[1] = target: Dual specificity tyrosine-phosphorylation-regulated kinase 1A (Mus musculus) (UniProt Q61214); assay: Inhibition of Dyrk1 autophosphorylation
[2] = target: Cyclin-dependent kinase 5/CDK5 activator 1 (Homo sapiens) (UniProt Q00535+Q15078); assay: Inhibition of human CDK5/p35 at 10 uM; type: protein-complex assay; parameters: scale not given: the % may be the effect or the level left
Cyclin-dependent kinase 5/CDK5 activator 1 (Homo sapiens), sequence (Q00535 whole entry): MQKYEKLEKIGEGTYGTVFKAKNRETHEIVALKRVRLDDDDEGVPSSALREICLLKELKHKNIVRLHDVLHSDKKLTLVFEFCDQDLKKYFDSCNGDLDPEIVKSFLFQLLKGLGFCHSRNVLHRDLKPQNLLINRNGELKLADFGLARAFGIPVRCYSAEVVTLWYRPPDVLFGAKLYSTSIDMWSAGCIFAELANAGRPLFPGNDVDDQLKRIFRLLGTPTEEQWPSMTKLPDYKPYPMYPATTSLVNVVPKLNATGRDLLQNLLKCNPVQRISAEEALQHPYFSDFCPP
Cyclin-dependent kinase 5/CDK5 activator 1 (Homo sapiens), sequence (Q15078 99-307 partner limits assumed): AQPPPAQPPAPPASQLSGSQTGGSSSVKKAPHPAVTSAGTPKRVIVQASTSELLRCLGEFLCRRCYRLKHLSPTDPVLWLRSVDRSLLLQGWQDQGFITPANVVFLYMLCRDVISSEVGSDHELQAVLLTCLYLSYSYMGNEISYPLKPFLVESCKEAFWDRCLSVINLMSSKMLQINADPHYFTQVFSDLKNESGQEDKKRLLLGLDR
How it was run: (§1)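 Each human kinase was assayed with ATP at that kinase's own Km value. Activity was expressed as a percentage of control incubations run without inhibitor. Values are means of duplicate determinations with SD.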

[3] = target: Dual specificity protein kinase CLK3 (Homo sapiens) (UniProt P49761); assay: Inhibition of human CLK3 at 10 uM; parameters: scale not given: the % may be the effect or the level left
Dual specificity protein kinase CLK3 (Homo sapiens), sequence (P49761 whole entry, looked up): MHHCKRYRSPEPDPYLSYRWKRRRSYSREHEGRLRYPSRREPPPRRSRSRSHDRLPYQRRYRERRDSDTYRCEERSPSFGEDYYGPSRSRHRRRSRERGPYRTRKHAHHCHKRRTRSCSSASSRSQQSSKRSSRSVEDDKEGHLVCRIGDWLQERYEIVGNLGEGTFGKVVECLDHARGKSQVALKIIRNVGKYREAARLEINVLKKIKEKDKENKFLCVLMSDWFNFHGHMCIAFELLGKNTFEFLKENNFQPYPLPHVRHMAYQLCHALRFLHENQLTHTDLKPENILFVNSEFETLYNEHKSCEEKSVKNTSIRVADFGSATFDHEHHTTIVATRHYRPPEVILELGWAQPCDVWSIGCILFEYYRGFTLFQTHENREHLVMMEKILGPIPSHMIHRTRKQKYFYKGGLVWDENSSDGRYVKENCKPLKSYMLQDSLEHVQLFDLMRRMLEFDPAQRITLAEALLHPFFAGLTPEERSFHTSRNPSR
How it was run: as §1

[4] = target: T1, Dual specificity tyrosine-phosphorylation-regulated kinase 2 (Homo sapiens) (UniProt Q92630); assay: Inhibition of human DYRK2 at 10 uM; parameters: scale not given: the % may be the effect or the level left
T1 sequence (whole entry): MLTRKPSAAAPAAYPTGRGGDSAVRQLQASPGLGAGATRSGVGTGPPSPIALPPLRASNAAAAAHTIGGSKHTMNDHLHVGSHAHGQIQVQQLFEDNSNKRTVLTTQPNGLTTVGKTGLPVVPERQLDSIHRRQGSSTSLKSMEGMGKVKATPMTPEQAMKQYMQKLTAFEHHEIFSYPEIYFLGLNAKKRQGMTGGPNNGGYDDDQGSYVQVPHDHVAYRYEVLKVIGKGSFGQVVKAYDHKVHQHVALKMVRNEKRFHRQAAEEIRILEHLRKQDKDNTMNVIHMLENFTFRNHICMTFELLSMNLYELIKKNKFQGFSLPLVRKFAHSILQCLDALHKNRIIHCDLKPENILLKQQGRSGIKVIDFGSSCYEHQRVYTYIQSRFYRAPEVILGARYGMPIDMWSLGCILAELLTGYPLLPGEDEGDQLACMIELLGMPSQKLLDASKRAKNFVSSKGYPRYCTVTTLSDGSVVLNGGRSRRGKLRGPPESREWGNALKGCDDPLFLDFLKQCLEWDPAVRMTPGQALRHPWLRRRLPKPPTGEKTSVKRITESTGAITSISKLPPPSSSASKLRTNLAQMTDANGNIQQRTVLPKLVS
How it was run: as §1

[5] = target: Glycogen synthase kinase-3 beta (Homo sapiens) (UniProt P49841); assay: Inhibition of human GSK3-beta at 10 uM; parameters: scale not given: the % may be the effect or the level left
Glycogen synthase kinase-3 beta (Homo sapiens), sequence (P49841 whole entry, looked up): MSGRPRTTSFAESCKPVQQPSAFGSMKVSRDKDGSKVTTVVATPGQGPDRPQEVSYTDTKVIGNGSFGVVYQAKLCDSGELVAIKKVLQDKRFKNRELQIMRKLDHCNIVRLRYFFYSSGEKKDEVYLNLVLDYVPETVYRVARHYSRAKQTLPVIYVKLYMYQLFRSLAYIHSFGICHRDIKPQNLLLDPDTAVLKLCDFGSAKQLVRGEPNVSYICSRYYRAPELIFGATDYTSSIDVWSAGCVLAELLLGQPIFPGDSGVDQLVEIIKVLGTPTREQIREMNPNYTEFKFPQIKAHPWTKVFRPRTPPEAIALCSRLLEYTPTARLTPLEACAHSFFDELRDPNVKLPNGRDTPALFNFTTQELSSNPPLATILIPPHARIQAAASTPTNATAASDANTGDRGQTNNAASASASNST
How it was run: as §1

[6] = target: Mitogen-activated protein kinase 10 (Homo sapiens) (UniProt P53779); assay: Inhibition of human JNK3 at 10 uM; parameters: scale not given: the % may be the effect or the level left
Mitogen-activated protein kinase 10 (Homo sapiens), sequence (P53779 whole entry): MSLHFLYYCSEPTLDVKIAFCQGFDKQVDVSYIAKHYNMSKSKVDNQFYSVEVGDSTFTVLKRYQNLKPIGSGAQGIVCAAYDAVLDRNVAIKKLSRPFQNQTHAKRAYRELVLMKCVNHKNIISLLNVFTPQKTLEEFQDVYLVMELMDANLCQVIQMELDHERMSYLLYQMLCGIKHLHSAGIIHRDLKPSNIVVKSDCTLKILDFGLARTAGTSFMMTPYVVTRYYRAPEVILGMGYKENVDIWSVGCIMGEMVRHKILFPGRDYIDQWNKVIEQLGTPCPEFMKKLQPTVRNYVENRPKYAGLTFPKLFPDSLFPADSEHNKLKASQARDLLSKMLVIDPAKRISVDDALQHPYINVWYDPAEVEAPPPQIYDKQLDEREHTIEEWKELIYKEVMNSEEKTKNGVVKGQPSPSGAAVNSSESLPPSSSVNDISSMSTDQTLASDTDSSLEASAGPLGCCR
How it was run: as §1

[7] = target: MAP kinase-activated protein kinase 2 (Homo sapiens) (UniProt P49137); assay: Inhibition of human MAPK2 at 10 uM; parameters: scale not given: the % may be the effect or the level left
MAP kinase-activated protein kinase 2 (Homo sapiens), sequence (P49137 whole entry, looked up): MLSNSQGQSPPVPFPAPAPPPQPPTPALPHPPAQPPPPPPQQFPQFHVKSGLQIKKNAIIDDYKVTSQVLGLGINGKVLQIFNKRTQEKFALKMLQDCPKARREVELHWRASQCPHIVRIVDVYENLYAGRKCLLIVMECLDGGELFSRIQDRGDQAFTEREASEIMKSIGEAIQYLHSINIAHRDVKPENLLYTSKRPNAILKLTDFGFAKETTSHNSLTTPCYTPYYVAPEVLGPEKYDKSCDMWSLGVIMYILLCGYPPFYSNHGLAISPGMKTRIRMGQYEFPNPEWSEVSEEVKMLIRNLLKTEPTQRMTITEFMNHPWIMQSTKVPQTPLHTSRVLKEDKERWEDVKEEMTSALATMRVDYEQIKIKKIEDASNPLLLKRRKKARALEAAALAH
How it was run: as §1

Homo sapiens = organism: Homo sapiens; assay: Inhibition of human PKA at 10 uM; parameters: scale not given: the % may be the effect or the level left
How it was run: as §1

[8] = target: Protein kinase C alpha type (Homo sapiens) (UniProt P17252); assay: Inhibition of human PKCalpha at 10 uM; parameters: scale not given: the % may be the effect or the level left
How it was run: as §1

IC50 [1]	Structure (SMILES)	further results
5 µM	O=C1NN(c2ccc(Cl)c(Cl)c2)C(=O)/C1=C/c1ccc(F)c(F)c1	–
> 50 µM	COc1ccccc1/C=C1\C(=O)NN(c2ccc(Cl)c(Cl)c2)C1=O	–
20 µM	COc1cc(/C=C2\C(=O)NN(c3ccc(Cl)c(Cl)c3)C2=O)cc(OC)c1	–
> 50 µM	COc1ccc(N2NC(=O)/C(=C\c3ccccc3OC)C2=O)cc1	–
> 50 µM	COc1ccc(/C=C2\C(=O)NN(c3ccc(C#N)cc3)C2=O)cc1O	–
1.2 µM	COc1ccc(N2NC(=O)/C(=C\c3ccc(O)c(OC)c3)C2=O)cc1	–
> 50 µM	COc1ccc(/C=C2\C(=O)NN(c3ccc(Cl)c(Cl)c3)C2=O)c(OC)c1	–
> 50 µM	COc1ccc(N2NC(=O)/C(=C\c3ccccc3F)C2=O)cc1	–
0.6 µM	COc1cc(/C=C2\C(=O)NN(c3ccc(C#N)cc3)C2=O)ccc1O	Activity [2]: 104%; Activity [3]: 93%; Activity [4]: 78%; Activity [5]: 76%; Activity [6]: 93%; Activity [7]: 110%; Activity (Homo sapiens): 69%; Activity [8]: 77%
> 50 µM	COc1ccc(N2NC(=O)/C(=C\c3cc(OC)cc(OC)c3)C2=O)cc1	–
40 µM	COc1ccccc1/C=C1\C(=O)NN(c2ccc(C#N)cc2)C1=O	–
> 50 µM	COc1ccc(N2NC(=O)/C(=C\c3cccc(Cl)c3Cl)C2=O)cc1	–
> 50 µM	O=C1NN(c2ccc(Cl)c(Cl)c2)C(=O)/C1=C/c1cc(O)cc(O)c1	–
> 50 µM	COc1ccccc1/C=C1\C(=O)NN(c2ccc(F)cc2)C1=O	–
> 50 µM	COc1cccc(/C=C2\C(=O)NN(c3ccc(Cl)c(Cl)c3)C2=O)c1	–
15 µM	O=C1NN(c2ccc(Cl)c(Cl)c2)C(=O)/C1=C/c1cccc(Cl)c1Cl	–
> 50 µM	COc1cc(/C=C2\C(=O)NN(c3ccc(Cl)c(Cl)c3)C2=O)cc(OC)c1O	–

IC50 [1]	Structure (SMILES)	further results
> 50 µM	COc1ccc(N2NC(=O)/C(=C\c3cccc(OC)c3)C2=O)cc1	–
> 50 µM	O=C1NN(c2ccc(Cl)c(Cl)c2)C(=O)/C1=C/c1c(Cl)cccc1Cl	–
2.5 µM	O=C1NN(c2ccc(Cl)c(Cl)c2)C(=O)/C1=C/c1ccc(O)cc1	–
0.6 µM	O=C1NN(c2ccc(Cl)c(Cl)c2)C(=O)/C1=C/c1ccc(O)c([N+](=O)[O-])c1	Activity [2]: 91%; Activity [3]: 75%; Activity [4]: 17%; Activity [5]: 102%; Activity [6]: 94%; Activity [7]: 105%; Activity (Homo sapiens): 72%; Activity [8]: 82%
> 50 µM	COc1ccc(N2NC(=O)/C(=C\c3cc(OC)c(O)c(OC)c3)C2=O)cc1	–
> 50 µM	COc1ccc(/C=C2\C(=O)NN(c3ccc(Cl)c(Cl)c3)C2=O)cc1	–
> 50 µM	COc1ccc(/C=C2\C(=O)NN(c3ccc(Cl)c(Cl)c3)C2=O)cc1O	–
> 50 µM	COc1ccc(/C=C2\C(=O)NN(c3ccc(Cl)c(Cl)c3)C2=O)cc1OC	–
2.5 µM	COc1cc(/C=C2\C(=O)NN(c3ccc(Cl)c(Cl)c3)C2=O)ccc1O	–
20 µM	O=C1NN(c2ccc(Cl)c(Cl)c2)C(=O)/C1=C/c1ccccc1Cl	–
> 50 µM	O=C1NN(c2ccc(Cl)c(Cl)c2)C(=O)/C1=C/c1ccccc1	–
> 50 µM	O=C1NN(c2ccc(Cl)c(Cl)c2)C(=O)/C1=C/c1ccccc1F	–
> 50 µM	COc1ccc(N2NC(=O)/C(=C\c3ccc(OC)c(O)c3)C2=O)cc1	–
> 50 µM	COc1ccc(N2NC(=O)/C(=C\c3cc(O)cc(O)c3)C2=O)cc1	–
20 µM	O=C1NN(c2ccc(Cl)c(Cl)c2)C(=O)/C1=C/c1ccc(Cl)cc1	–
> 50 µM	O=C1NN(c2ccc(Cl)c(Cl)c2)C(=O)/C1=C/c1ccccc1[N+](=O)[O-]	–
